Laboratory results reported in ChEMBL document CHEMBL1125170, “A novel series of selective leukotriene antagonists: exploration and optimization of the acidic region in 1,6-disubstituted indoles and indazoles” (1990).

Key:
Cavia porcellus [1] = organism: Cavia porcellus; assay: In vitro antagonism of 8 nM of peptidoleukotriene (LTE4) induced contraction of guinea pig tracheal spirals at 100 X E-7M concentration; assay type: functional, Trachea
Procedure, shortened: (§1)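 Guinea pig tracheal spirals held at 37 °C in modified Krebs' (mM: NaCl 119, KCl 4.6, CaCl2 1.8, MgCl2 0.5, NaHCO3 24.9, NaH2PO4 1.0, glucose 11.1) plus indomethacin 5 μM, resting tension 2 g, isometric recording. After reproducible 8 nM LTE4 responses, compound added for 10 min, then rechallenged. % inhibition is adjusted for the paired vehicle tissue. At least four spirals, paired t test.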

Cavia porcellus [2] = organism: Cavia porcellus; assay: In vitro antagonism of 8 nM of peptidoleukotriene (LTE4) induced contraction of guinea pig tracheal spirals at 10 X E-7M concentration; assay type: functional, Trachea; procedure, shortened: as §1
Cavia porcellus [3] = organism: Cavia porcellus; assay: In vitro antagonism of 8 nM of peptidoleukotriene (LTE4) induced contraction of guinea pig tracheal spirals at 0.033 X E-7M concentration; assay type: functional, Trachea; procedure, shortened: as §1
Cavia porcellus [4] = organism: Cavia porcellus; assay: Dissociation constant KB = [antagonist]/(dose ratio -1). KB determined in guinea pig tracheal spirals with LTE4 as agonist.; assay type: functional, Trachea
Procedure, shortened: (§2)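 Isolated guinea pig tracheal strips in Krebs' buffer with indomethacin (5 μM), 37 °C, 95% O2/5% CO2, resting tension 2 g. Carbachol (30 μM) sets the maximum. Antagonist incubated 30 min, then cumulative LTE4 concentration–response curves in log increments, one curve per tissue. EC50 by linear regression, paired vehicle controls. KB = [antagonist]/(DR − 1) (Furchgott).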

Cavia porcellus [5] = organism: Cavia porcellus; assay: In vitro antagonism of 8 nM of peptidoleukotriene (LTE4) induced contraction of guinea pig tracheal spirals at 33 X E-7M concentration; assay type: functional, Trachea; procedure, shortened: as §1
Cavia porcellus [6] = organism: Cavia porcellus; assay: In vitro antagonism of 8 nM of peptidoleukotriene (LTE4) induced contraction of guinea pig tracheal spirals at 1 X E-7M concentration; assay type: functional, Trachea; procedure, shortened: as §1
Cavia porcellus [7] = organism: Cavia porcellus; assay: In vitro antagonism of 8 nM of peptidoleukotriene (LTE4) induced contraction of guinea pig tracheal spirals at 0.1 X E-7M concentration; assay type: functional, Trachea; procedure, shortened: as §1
Cavia porcellus [8] = organism: Cavia porcellus; assay: In vitro antagonism of 8 nM of peptidoleukotriene (LTE4) induced contraction of guinea pig tracheal spirals at 3.3 X E-7M concentration; assay type: functional, Trachea; procedure, shortened: as §1
[9] = target: T1, Cysteinyl leukotriene receptor 1 (Cavia porcellus) (UniProt Q2NNR5); assay: Dissociation constant KB = [antagonist]/(dose ratio -1).KB determined in guinea pig tracheal spirals with LTE4 as agonist; assay type: functional, tissue-based; conditions: Trachea; procedure, shortened: as §2
T1 sequence (whole entry): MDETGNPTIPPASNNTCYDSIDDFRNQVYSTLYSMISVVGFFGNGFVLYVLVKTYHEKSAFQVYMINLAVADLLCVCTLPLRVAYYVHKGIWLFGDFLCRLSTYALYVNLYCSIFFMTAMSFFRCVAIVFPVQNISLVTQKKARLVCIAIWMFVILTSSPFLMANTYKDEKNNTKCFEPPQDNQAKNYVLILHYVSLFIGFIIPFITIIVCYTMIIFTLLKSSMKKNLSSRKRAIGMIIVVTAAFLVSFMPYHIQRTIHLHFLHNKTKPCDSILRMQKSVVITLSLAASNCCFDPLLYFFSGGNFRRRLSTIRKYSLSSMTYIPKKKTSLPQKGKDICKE

Cavia porcellus [10] = organism: Cavia porcellus; assay: In vitro antagonism of 8 nM of peptidoleukotriene (LTE4) induced contraction of guinea pig tracheal spirals at 0.01 X E-7M concentration; assay type: functional, Trachea; procedure, shortened: as §1

Compound | Antagonism (Cavia porcellus [1]) | pKB (Cavia porcellus [4]) | further results
CCCCC(CC)C(=O)Nc1ccc2ccn(Cc3ccc(C(=O)NCC(=O)O)cc3OC)c2c1 (stereo not given) | 43% |  | 
CCCCC(CC)C(=O)Nc1ccc2ccn(Cc3ccc(/C=C/C(=O)O)cc3OC)c2c1 (stereo not given) | 31% |  | 
CCCCC(CC)C(=O)Nc1ccc2ccn(Cc3ccc(C(=O)CS(=O)(=O)c4ccccc4)cc3OC)c2c1 (stereo not given) |  |  | Antagonism (Cavia porcellus [2]): 59%
CCCCC(CC)C(=O)Nc1ccc2ccn(Cc3cccc(C(=O)O)c3)c2c1 (stereo not given) | 31% |  | 
CCCCC(CC)C(=O)Nc1ccc2ccn(Cc3ccc(C(=O)Nc4ccccc4C(=O)O)cc3OC)c2c1 (stereo not given) | 34% |  | 
CCC(C(=O)Nc1ccc2cnn(Cc3ccc(C(=O)NS(=O)(=O)c4ccccc4)cc3OC)c2c1)c1ccccc1 (stereo not given) |  |  | Antagonism (Cavia porcellus [3]): 43%
CCCCC(CC)C(=O)Nc1ccc2ccn(Cc3ccc(C(=O)NS(=O)(=O)c4ccc(OC)cc4)cc3OC)c2c1 (stereo not given) |  | 7.4 | 
COc1ccc(OC)c(S(=O)(=O)NC(=O)c2ccc(Cn3ccc4ccc(NC(=O)CC5CCCC5)cc43)c(OC)c2)c1 |  | 9.1 | 
CCCCC(CC)C(=O)Nc1ccc2ccn(Cc3ccc(C(=O)O)c(Br)c3)c2c1 (stereo not given) |  |  | Antagonism (Cavia porcellus [5]): 33%
CCCCC(CC)C(=O)Nc1ccc2ccn(Cc3c(OC)cc(C(=O)O)cc3OC)c2c1 (stereo not given) |  |  | Antagonism (Cavia porcellus [2]): 63%
COc1cc(-c2nn[nH]n2)ccc1Cn1ncc2ccc(NC(=O)OC3CCCC3)cc21 |  | 7.7 | Antagonism (Cavia porcellus [2]): 100%; Antagonism (Cavia porcellus [6]): 58%
CCCCC(CC)C(=O)Nc1ccc2ccn(Cc3cccc(C(=O)O)c3OC)c2c1 (stereo not given) | 38% |  | 
COc1cc(C(=O)NS(=O)(=O)c2ccccn2)ccc1Cn1ccc2ccc(NC(=O)CC3CCCC3)cc21 |  | 8.9 | 
CCCCC(CC)C(=O)Nc1ccc2ccn(Cc3ccc(C(=O)O)cc3C)c2c1 (stereo not given) | 91% |  | Antagonism (Cavia porcellus [5]): 21%
CCCCC(CC)C(=O)Nc1ccc2ccn(Cc3ccc(C(=O)C(C(=O)OC)S(=O)(=O)c4ccccc4)cc3OC)c2c1 (stereo not given) |  | 8.5 | Antagonism (Cavia porcellus [7]): 65%; Antagonism (Cavia porcellus [6]): 100%
COc1cc(C(=O)NS(=O)(=O)c2ccccc2Cl)ccc1Cn1ccc2ccc(NC(=O)CC3CCCC3)cc21 |  | 9.8 | 

Compound | Antagonism (Cavia porcellus [1]) | pKB (Cavia porcellus [4]) | further results
COc1cc(-c2nn[nH]n2)ccc1Cn1ccc2ccc(NC(=O)CC3CCCC3)cc21 |  |  | Antagonism (Cavia porcellus [2]): 100%; Antagonism (Cavia porcellus [8]): 79%; Antagonism (Cavia porcellus [6]): 42%
COc1cc(C(=O)NS(=O)(=O)c2ccccc2C)ccc1Cn1ncc2ccc(NC(=O)CC3CCCC3)cc21 |  | 10.9 | 
CCCCOC(=O)Nc1ccc2ccn(Cc3ccc(-c4nn[nH]n4)cc3OC)c2c1 |  | 7.2 | Antagonism (Cavia porcellus [2]): 68%
CCCCC(CC)C(=O)Nc1ccc2ccn(Cc3ccc(C(=O)NS(=O)(=O)c4ccccc4C)cc3OC)c2c1 (stereo not given) |  | 8.9 | 
CCCCC(CC)C(=O)Nc1ccc2ccn(Cc3ccc(S(=O)(=O)O)cc3)c2c1 (stereo not given) | 48% |  | 
CCCCC(CC)C(=O)Nc1ccc2ccn(Cc3ccc(-c4nn[nH]n4)cc3OC)c2c1 (stereo not given) |  |  | pKB [9]: 6.6; Antagonism (Cavia porcellus [2]): 50%; Antagonism (Cavia porcellus [8]): 31%
COc1cc(C(=O)NS(=O)(=O)c2cc(C)ccc2C)ccc1Cn1ccc2ccc(NC(=O)CC3CCCC3)cc21 |  | 8.4 | 
COC(=O)C(C(=O)c1ccc(Cn2ncc3ccc(NC(=O)OC4CCCC4)cc32)c(OC)c1)S(=O)(=O)c1ccccc1 (stereo not given) |  | 9.9 | Antagonism (Cavia porcellus [3]): 78%; Antagonism (Cavia porcellus [10]): 53%
CCCCC(CC)C(=O)Nc1ccc2ccn(Cc3ccc(S(=O)(=O)NC(=O)c4ccccc4)cc3)c2c1 (stereo not given) | 37% |  | 
CCCCC(CC)C(=O)Nc1ccc2ccn(Cc3ccc(OC)c(C(=O)O)c3)c2c1 (stereo not given) | 28% |  | 
CCCCC(CC)C(=O)Nc1ccc2ccn(Cc3ccc(C(=O)NS(=O)(=O)Cc4ccccc4)cc3OC)c2c1 (stereo not given) | 89% |  | 
CCCCOC(=O)Nc1ccc2cnn(Cc3ccc(-c4nn[nH]n4)cc3OC)c2c1 |  | 7.1 | Antagonism (Cavia porcellus [8]): 55%
COc1cc(C(=O)NS(=O)(=O)c2ccccc2N)ccc1Cn1ccc2ccc(NC(=O)CC3CCCC3)cc21 |  | 9.9 | 
CCCCC(CC)C(=O)Nc1ccc2ccn(Cc3ccc(C(=O)NS(=O)(=O)c4ccc(C)cc4)cc3OC)c2c1 (stereo not given) |  | 8.4 | 
CCCCC(CC)C(=O)Nc1ccc2ccn(Cc3ccc(C(=O)C(C#N)S(=O)(=O)c4ccccc4)cc3OC)c2c1 (stereo not given) |  | 8.1 | Antagonism (Cavia porcellus [6]): 73%
